According to ChEMBL document CHEMBL2396643, “Discovery of a small molecular compound simultaneously targeting RXR and HADC: design, synthesis, molecular docking and bioassay” (Bioorg Med Chem Lett, 2013):

Experiments:
HGC-27 = test: Cytotoxicity against human HGC27 cells assessed as growth inhibition after 72 hrs by MTT assay; assay type: functional, cell-based; conditions: HGC-27, 72 h
KB [1] = test: Cytotoxicity against bexarotene-resistant human KB cells assessed as growth inhibition after 48 hrs by MTT assay; assay type: functional, cell-based
In short: (§1)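 Cells seeded at 3000 per well and exposed to diluted compounds, with bexarotene and SAHA as positive controls, for 48 h (drug-resistant cells) or 72 h (parental cells). Final DMSO 0.1%. Cell number determined by MTT dye per manufacturer instructions.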

[2] = Cytotoxicity against human GBC-SD cells assessed as growth inhibition after 72 hrs by MTT assay; assay type: functional, cell-based
KB [3] = test: Cytotoxicity against human KB cells assessed as growth inhibition after 72 hrs by MTT assay; assay type: functional, cell-based; in short: as §1
DU-145 = test: Cytotoxicity against human DU145 cells assessed as growth inhibition after 72 hrs by MTT assay; assay type: functional, cell-based; conditions: DU-145, 72 h
In short: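 Seeded at 3000 cells/well and incubated with diluted compounds, with bexarotene and SAHA as positive controls, for 72 h. Final DMSO 0.1%. Remaining cells quantified with MTT dye per manufacturer instructions.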

[4] = Cytotoxicity against human Hep3B cells assessed as growth inhibition after 72 hrs by MTT assay; assay type: functional, cell-based, Hep 3B2
A549/SAHA = test: cells; conditions: Homo sapiens, 48 h
[5] = biological target: T1, Histone deacetylase (Homo sapiens) (UniProt Q13547+O15379+Q9UBN7+Q92769+Q9UQL6+Q8WUI4+Q9BY41+Q96DB2+P56524+Q9UKV0+Q969S8); test: Inhibition of HDAC in human HL60 cells assessed as increase in p21 WAF1/CIP1 level after 48 hrs by Western blot analysis; assay type: cell-based; conditions: HL-60
In short: (§2)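 About 1 × 10⁷ HL60 cells exposed to compound or SAHA for 48 h. Nuclear protein extracted, equal protein amounts resolved on 10–15% SDS–PAGE and blotted to PVDF. Probed for acetylated H3 and p21WAF1/CIP1, with histone H3 and β-actin as loading controls. ECL detection on X-ray film, densitometry relative to control.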

[6] = biological target: T1, Histone deacetylase (Homo sapiens); test: Inhibition of HDAC in human HL60 cells using Boc-Lys(Ac)-pNA as substrate incubated for 24 hrs prior to substrate addition measured after 90 mins by fluorescence assay; assay type: cell-based; conditions: HL-60
In short: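 HL60 cells exposed to a range of compound concentrations or SAHA for 24 h, then lysed and protein measured by BCA. Lysates incubated with Boc-Lys(Ac)-pNA (10 mM) in HDAC assay buffer for 90 min at 37 °C. Lysine Developer added and incubated 30 min at 37 °C before plate-reader readout. Mean ± SD of three determinations.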

[7] = biological target: T2, Retinoic acid receptor RXR-alpha (Homo sapiens, UniProt P19793); test: Transactivation of human RXRalpha transfected in human 293 cells after 48 hrs by dual-luciferase reporter gene assay; assay type: cell-based, HEK293
T2 sequence (P19793 whole entry): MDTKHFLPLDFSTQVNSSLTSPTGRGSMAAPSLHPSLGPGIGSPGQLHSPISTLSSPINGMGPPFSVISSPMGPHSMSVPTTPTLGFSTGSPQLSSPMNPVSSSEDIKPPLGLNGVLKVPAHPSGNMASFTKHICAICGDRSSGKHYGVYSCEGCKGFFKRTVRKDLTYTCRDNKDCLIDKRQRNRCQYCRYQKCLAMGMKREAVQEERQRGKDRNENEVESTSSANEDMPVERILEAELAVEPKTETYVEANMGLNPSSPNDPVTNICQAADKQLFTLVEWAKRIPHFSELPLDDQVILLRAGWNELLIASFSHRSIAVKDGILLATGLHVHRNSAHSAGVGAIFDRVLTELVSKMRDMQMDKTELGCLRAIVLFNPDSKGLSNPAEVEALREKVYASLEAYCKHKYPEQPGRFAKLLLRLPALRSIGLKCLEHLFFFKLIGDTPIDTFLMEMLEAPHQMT

[8] = biological target: T1, Histone deacetylase (Homo sapiens); test: Inhibition of HDAC in human HL60 cells assessed as increase in acetylated H3 level after 48 hrs by Western blot analysis; assay type: cell-based; conditions: HL-60; in short: as §2
Histone deacetylase = test: Inhibition of HDAC isolated from human HeLa cell nuclear extract after 30 mins by fluorescence assay; assay type: protein assay
A549 = test: Cytotoxicity against human A549 cells assessed as growth inhibition after 72 hrs by MTT assay; assay type: functional, cell-based; conditions: A549, 72 h

Compound | IC50 (HGC-27) [µM] | IC50 (KB [1]) [µM] | IC50 [2] [µM] | IC50 (KB [3]) [µM] | IC50 (DU-145) [µM] | IC50 [4] [µM] | IC50 (A549/SAHA) [µM] | inhibition [5] | inhibition [6] | EC50 [7] [µM] | inhibition [8] | IC50 (Histone deacetylase) [µM] | IC50 (A549) [µM]
C=C(c1ccc(C(=O)O)cc1)c1cc2c(cc1C)C(C)(C)CCC2(C)C [BEXAROTENE] | 32.7 | 46.3 | 73.3 | 8.8 | 61.6 | 192 | – | – | – | – | – | – | –
O=C(CCCCCCC(=O)Nc1ccccc1)NO [VORINOSTAT] | – | – | – | – | 27.2 | – | – | – | – | – | – | – | –
C=C(c1ccc(C(=O)NO)cc1)c1cc2c(cc1C)C(C)(C)CCC2(C)C | 8.6 | 16.8 | 24.1 | 6.1 | 14.1 | 17.4 | 3.8 | Dose-dependent effect | Dose-dependent effect | 0.0195 | Dose-dependent effect | 6.7 | 9.4
